# Test results as given in ChEMBL document CHEMBL1811844, “Design, synthesis, and biological evaluation of triazolo-pyrimidine derivatives as novel inhibitors of hepatitis B virus surface antigen (HBsAg) secretion” (J Med Chem, 2011).
# What was measured:
# [1] = system: Mus musculus; experiment: Acute toxicity in CL57BL/6 mouse assessed as effect on serum alkaline phosphatase level at 25 mg/kg, iv administered as single dose after 24 hrs; format: organism-based; set-up: dose 25 mg/kg, route intravenous; conditions: in vivo
# In short: (§1)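 Female C57BL/6 mice, four per group, randomized, each given one tail-vein injection of a 2 mg/mL solution in 1:1 NMP:Solutol HS15 diluted with saline; a vehicle-only group served as control. Serum was collected and run on an automated chemistry and electrolyte analyser.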
# [2] = system: Rattus norvegicus; experiment: Oral bioavailability in fasted Sprague-Dawley rat at 25 mg/kg after 6 hrs by LC/MS/MS analysis; format: ADME, organism-based; conditions: in vivo
# In short: (§2)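 Male Sprague-Dawley rats, 3 per treatment, carried jugular cannulae and were fasted 12 h with water. Compound was formulated at 2 mg/mL in 1:1 NMP:Solutol HS15 diluted with saline. Dosing was 5 mg/kg iv or 25 mg/kg oral gavage. Blood was drawn predose and at 5, 15, 30 min, 1, 3 and 6 h. Plasma was quantified by LC-MS/MS against an 8-point standard curve.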
# [3] = system: Mus musculus; experiment: Acute toxicity in CL57BL/6 mouse assessed as weight loss at 25 mg/kg, iv administered as single dose after 24 hrs; format: organism-based; set-up: dose 25 mg/kg, route intravenous; conditions: in vivo
# In short: (§3)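 Female C57BL/6 mice, four per group, randomised; single tail-vein bolus in NMP:Solutol HS15 (1:1) diluted with saline to 2 mg/mL, injected within 10 min of preparation; vehicle-only group. Close observation for the first hour; sacrifice and necropsy at 24 h. Whole-blood complete blood counts and serum chemistry, including total bilirubin and total protein, were measured.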
# [4] = system: Mus musculus; experiment: Acute toxicity in CL57BL/6 mouse assessed as effect on serum phosphorus level at 25 mg/kg, iv administered as single dose after 24 hrs; format: organism-based; set-up: dose 25 mg/kg, route intravenous; conditions: in vivo
# In short: as §1, with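 “control. Mice were watched for the first hour and sacrificed at 24 h with necropsy.” for “control.”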
# [5] = system: Mus musculus; experiment: Toxicity in HBV infected transgenic 1.3.32 mouse assessed as morphological changes at 7.9 to 25 mg/kg, po qd for 14 days; format: organism-based; set-up: dose 7.9-25 mg/kg, route oral; conditions: in vivo, 336 h
# In short: (§4)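 HBV-transgenic mice (strain 1.3.32), 10 per group, randomised; oral gavage once daily for 14 days at 25 or 7.9 mg/kg in NMP:Solutol HS15/saline vehicle; vehicle-only group. Weighed before the first dose and after 3 days; observed one hour after each dose. Tail-vein blood taken before dosing, at day 7 and at day 14 necropsy, each 3 h post-dose, for serum chemistry.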
# [6] = system: Mus musculus; experiment: Acute toxicity in CL57BL/6 mouse assessed as effect on serum K+ level at 25 mg/kg, iv administered as single dose after 24 hrs; format: organism-based; set-up: dose 25 mg/kg, route intravenous; conditions: in vivo
# In short: as §1, with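 “control. Mice were watched for the first hour and sacrificed at 24 h with necropsy.” for “control.”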
# [7] = system: Mus musculus; experiment: Acute toxicity in CL57BL/6 mouse assessed as effect on hemoglobin concentration at 25 mg/kg, iv administered as single dose after 24 hrs; format: organism-based; set-up: dose 25 mg/kg, route intravenous; conditions: in vivo
# In short: (§5)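 Female C57BL/6 mice, four per group, randomized, each given one tail-vein injection of a 2 mg/mL solution in 1:1 NMP:Solutol HS15 diluted with saline; a vehicle-only group served as control. Mice were watched closely for the first hour and sacrificed at 24 h with necropsy. Whole blood was taken for complete blood counts on an automated haematology analyser.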
# [8] = system: Mus musculus; experiment: Acute toxicity in CL57BL/6 mouse assessed as effect on mean corpuscular volume at 25 mg/kg, iv administered as single dose after 24 hrs; format: organism-based; set-up: dose 25 mg/kg, route intravenous; conditions: in vivo; in short: as §5
# [9] = system: Mus musculus; experiment: Acute toxicity in CL57BL/6 mouse assessed as effect on eosinophils percent at 25 mg/kg, iv administered as single dose after 24 hrs; format: organism-based; set-up: dose 25 mg/kg, route intravenous; conditions: in vivo; in short: as §5
# [10] = system: Mus musculus; experiment: Acute toxicity in CL57BL/6 mouse assessed as effect on serum total bilirubin level at 25 mg/kg, iv administered as single dose after 24 hrs; format: organism-based; set-up: dose 25 mg/kg, route intravenous; conditions: in vivo
# In short: as §5, with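 “watched” for “watched closely”, “Serum” for “Whole blood”, “collected and run” for “taken for complete blood counts”, “chemistry and electrolyte” for “haematology”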
# [11] = system: Mus musculus; experiment: Acute toxicity in CL57BL/6 mouse assessed as effect on serum blood urea nitrogen level at 25 mg/kg, iv administered as single dose after 24 hrs; format: organism-based; set-up: dose 25 mg/kg, route intravenous; conditions: in vivo
# In short: as §5, with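 “watched” for “watched closely”, “Serum” for “Whole blood”, “collected and run” for “taken for complete blood counts”, “chemistry and electrolyte” for “haematology”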
# [12] = system: Mus musculus; experiment: Toxicity in HBV infected transgenic 1.3.32 mouse assessed as mortality at 7.9 to 25 mg/kg, po qd for 14 days; format: organism-based; set-up: dose 7.9-25 mg/kg, route oral; conditions: in vivo, 336 h; in short: as §4
# [13] = system: Mus musculus; experiment: Toxicity in HBV infected transgenic 1.3.32 mouse assessed as change in serum globulin level at 7.9 to 25 mg/kg, po qd for 14 days; format: organism-based; set-up: dose 7.9-25 mg/kg, route oral; conditions: in vivo, 336 h; in short: as §4
# [14] = system: Hepatitis B virus; experiment: Antiviral activity against adefovir-resistant Hepatitis B virus harboring polymerase A529V mutant in human HepG2 cells assessed as inhibition of HBsAg secretion by ELISA; format: functional, organism-based
# [15] = system: Mus musculus; experiment: Toxicity in HBV infected transgenic 1.3.32 mouse assessed as elevation in serum bilirubin level at 7.9 to 25 mg/kg, po qd for 14 days; format: organism-based; set-up: dose 7.9-25 mg/kg, route oral; conditions: in vivo, 336 h; in short: as §4
# [16] = system: Rattus norvegicus; experiment: Total body clearance in fasted Sprague-Dawley rat at 5 mg/kg, iv by LC/MS/MS analysis; format: ADME, organism-based; set-up: dose 5 mg/kg, route intravenous; conditions: in vivo; in short: as §2
# [17] = Cytotoxicity against human HepG2(2.2.15) cells by MTT assay; format: cell-based
# [18] = system: Mus musculus; experiment: Acute toxicity in CL57BL/6 mouse assessed as effect on hemoglobin at 25 mg/kg, iv administered as single dose after 24 hrs; format: organism-based; set-up: dose 25 mg/kg, route intravenous; conditions: in vivo; in short: as §5
# [19] = system: Mus musculus; experiment: Acute toxicity in CL57BL/6 mouse assessed as reduction in platelets count at 25 mg/kg, iv administered as single dose after 24 hrs; format: organism-based; set-up: dose 25 mg/kg, route intravenous; conditions: in vivo; in short: as §3
# [20] = system: Mus musculus; experiment: Acute toxicity in CL57BL/6 mouse assessed as effect on serum Ca2+ level at 25 mg/kg, iv administered as single dose after 24 hrs; format: organism-based; set-up: dose 25 mg/kg, route intravenous; conditions: in vivo
# In short: as §5, with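 “watched” for “watched closely”, “Serum” for “Whole blood”, “collected and run” for “taken for complete blood counts”, “chemistry and electrolyte” for “haematology”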
# [21] = system: Hepatitis B virus; experiment: Antiviral activity against entecavir-resistant Hepatitis B virus harboring polymerase L528M, M552V, T532G and S550I mutant in human HepG2 cells assessed as inhibition of HBsAg secretion by ELISA; format: functional, organism-based
# [22] = system: Mus musculus; experiment: Toxicity in HBV infected transgenic 1.3.32 mouse assessed as weight loss at 7.9 to 25 mg/kg, po qd for 14 days; format: organism-based; set-up: dose 7.9-25 mg/kg, route oral; conditions: in vivo, 336 h; in short: as §4
# [23] = system: Mus musculus; experiment: Acute toxicity in CL57BL/6 mouse assessed as effect on red blood cells count at 25 mg/kg, iv administered as single dose after 24 hrs; format: organism-based; set-up: dose 25 mg/kg, route intravenous; conditions: in vivo; in short: as §5
# [24] = system: Mus musculus; experiment: Acute toxicity in CL57BL/6 mouse assessed as effect on white blood cells count at 25 mg/kg, iv administered as single dose after 24 hrs; format: organism-based; set-up: dose 25 mg/kg, route intravenous; conditions: in vivo; in short: as §3
# [25] = system: Mus musculus; experiment: Toxicity in HBV infected transgenic 1.3.32 mouse assessed as change in serum creatinine level at 7.9 to 25 mg/kg, po qd for 14 days; format: organism-based; set-up: dose 7.9-25 mg/kg, route oral; conditions: in vivo, 336 h; in short: as §4
# [26] = system: Mus musculus; experiment: Acute toxicity in CL57BL/6 mouse assessed as effect on red cell distribution width at 25 mg/kg, iv administered as single dose after 24 hrs; format: organism-based; set-up: dose 25 mg/kg, route intravenous; conditions: in vivo; in short: as §5
# [27] = system: Mus musculus; experiment: Acute toxicity in CL57BL/6 mouse assessed as effect on serum glucose level at 25 mg/kg, iv administered as single dose after 24 hrs; format: organism-based; set-up: dose 25 mg/kg, route intravenous; conditions: in vivo
# In short: as §5, with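 “watched” for “watched closely”, “Serum” for “Whole blood”, “collected and run” for “taken for complete blood counts”, “chemistry and electrolyte” for “haematology”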
# [28] = system: Mus musculus; experiment: Toxicity in HBV infected transgenic 1.3.32 mouse assessed as change in serum phosphorus level at 7.9 to 25 mg/kg, po qd for 14 days; format: organism-based; set-up: dose 7.9-25 mg/kg, route oral; conditions: in vivo, 336 h; in short: as §4
# [29] = system: Mus musculus; experiment: Acute toxicity in CL57BL/6 mouse assessed as effect on serum Na+ level at 25 mg/kg, iv administered as single dose after 24 hrs; format: organism-based; set-up: dose 25 mg/kg, route intravenous; conditions: in vivo
# In short: as §5, with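 “watched” for “watched closely”, “Serum” for “Whole blood”, “collected and run” for “taken for complete blood counts”, “chemistry and electrolyte” for “haematology”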
# [30] = system: Mus musculus; experiment: Acute toxicity in CL57BL/6 mouse assessed as mortality at 25 mg/kg, iv administered as single dose after 24 hrs; format: organism-based; set-up: dose 25 mg/kg, route intravenous; conditions: in vivo; in short: as §3
# [31] = system: Hepatitis B virus; experiment: Antiviral activity against lamivudine/telbivudine-resistant Hepatitis B virus harboring polymerase L528M and M552V mutant in human HepG2 cells assessed as inhibition of HBsAg secretion by ELISA; format: functional, organism-based
structure (smiles),measurement,setting,value
Fc1cccc(Cl)c1C1CC(c2ccc(Cl)cc2)Nc2ncnn21 (racemic),Activity,[1],Non-toxic
same,F,[2],31%
same,Activity,[3],Non-toxic
same,Activity,[4],Non-toxic
same,Activity,[5],Non-toxic
same,Activity,[6],Non-toxic
same,Activity,[7],Non-toxic
same,Activity,[8],Non-toxic
same,Activity,[9],Non-toxic
same,Activity,[10],Non-toxic
same,Activity,[11],Non-toxic
same,Activity,[12],Non-toxic
same,Activity,[13],Non-toxic
same,EC50,[14],5.8 µM
same,Activity,[15],Toxic
same,CL,[16],12 mL/min/kg
same,CC50,[17],> 50 µM
same,Activity,[18],Non-toxic
same,Activity,[19],Toxic
same,Activity,[20],Non-toxic
same,EC50,[21],8.3 µM
same,Activity,[22],Non-toxic
same,Activity,[23],Non-toxic
same,Activity,[24],Non-toxic
same,Activity,[25],Non-toxic
same,Activity,[26],Non-toxic
same,Activity,[27],Non-toxic
same,Activity,[28],Non-toxic
same,Activity,[29],Non-toxic
same,Activity,[30],Non-toxic
same,EC50,[31],10.3 µM
